Converted amounts (≈) assume the structure as drawn. “And” between values parts separate entries of the source, which are not always exact repeats. Equal entries are not always repeated.
Experiments:
[1] = target: T1, Epidermal growth factor receptor (Homo sapiens, UniProt P00533); assay: Inhibition of epidermal growth factor receptor (EGFR) autophosphorylation in A431 cells
[2] = target: T1, Epidermal growth factor receptor; assay: Inhibition of phosphorylation of polyglutamic acid/tyrosine random copolymer by epidermal growth factor receptor.
[3] = target: T1, Epidermal growth factor receptor; assay: Inhibition of epidermal growth factor receptor (EGFR) from human A431 carcinoma cells
[4] = Solubility in water was determined; assay type: physicochemical
Outline: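 Drug weighed to give approximately 50 mM, sonicated 30 min in 0.05 M sodium lactate buffer (neutral compounds, amine hydrochlorides) or water (sodium salts of acids), left 30 min, centrifuged 13 000 rpm 3 min; supernatant concentration measured by HPLC against calibration from MeOH or DMSO stocks, assuming linear response; 20 °C.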

Mus musculus [5] = species on record: Mus musculus; assay: Treatment-related weight loss in mice; assay type: functional
Outline: (§1)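 Mice 18-22 g, randomized, implanted sc with A431 epidermoid or EGFR-transfected NIH 3T3 tumor fragments in right axilla on day 0; tumors maintained by serial passage in NCr nu/nu nude mice. Isethionate salts given ip in water, b.i.d. on indicated schedules (days 7-21, 3-17 or 1-15), dosed by average cage weight; solutions prepared 5 days at a time. Maximum treatment-related body weight loss recorded.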

Mus musculus [6] = species on record: Mus musculus; assay: Ratio of median treated tumor mass on the last day of therapy divided by the median control tumor mass x 100%.; assay type: functional; outline: as §1

T1 sequence (P00533 whole entry): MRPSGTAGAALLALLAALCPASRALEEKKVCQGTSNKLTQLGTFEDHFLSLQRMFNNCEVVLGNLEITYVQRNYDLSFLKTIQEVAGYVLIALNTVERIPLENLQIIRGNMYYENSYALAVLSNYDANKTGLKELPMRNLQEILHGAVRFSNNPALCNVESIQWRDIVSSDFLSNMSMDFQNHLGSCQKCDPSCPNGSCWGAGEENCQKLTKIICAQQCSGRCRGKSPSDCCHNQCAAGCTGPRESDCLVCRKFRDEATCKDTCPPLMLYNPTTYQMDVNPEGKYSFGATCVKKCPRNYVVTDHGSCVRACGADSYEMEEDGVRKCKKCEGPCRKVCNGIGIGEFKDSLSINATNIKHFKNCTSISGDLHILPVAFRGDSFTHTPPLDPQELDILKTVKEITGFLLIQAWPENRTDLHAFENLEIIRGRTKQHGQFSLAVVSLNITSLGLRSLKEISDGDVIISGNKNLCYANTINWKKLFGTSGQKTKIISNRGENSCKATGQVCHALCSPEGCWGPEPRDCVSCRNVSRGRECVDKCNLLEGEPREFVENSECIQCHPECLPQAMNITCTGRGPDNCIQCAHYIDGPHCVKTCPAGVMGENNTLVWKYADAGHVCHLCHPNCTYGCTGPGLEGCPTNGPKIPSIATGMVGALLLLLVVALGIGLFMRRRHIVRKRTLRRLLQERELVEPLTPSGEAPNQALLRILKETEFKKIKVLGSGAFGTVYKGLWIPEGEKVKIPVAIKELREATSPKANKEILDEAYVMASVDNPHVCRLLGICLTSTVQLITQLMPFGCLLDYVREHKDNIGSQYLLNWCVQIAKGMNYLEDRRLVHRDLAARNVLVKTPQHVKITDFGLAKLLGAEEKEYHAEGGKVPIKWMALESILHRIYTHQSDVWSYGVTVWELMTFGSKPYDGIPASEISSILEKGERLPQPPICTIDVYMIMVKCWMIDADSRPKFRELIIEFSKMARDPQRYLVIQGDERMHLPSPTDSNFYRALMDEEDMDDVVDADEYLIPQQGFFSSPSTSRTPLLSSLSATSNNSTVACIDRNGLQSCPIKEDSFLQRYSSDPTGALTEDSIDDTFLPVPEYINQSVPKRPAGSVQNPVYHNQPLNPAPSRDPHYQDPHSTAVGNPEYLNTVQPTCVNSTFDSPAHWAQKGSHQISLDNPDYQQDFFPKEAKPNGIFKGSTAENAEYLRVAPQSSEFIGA

Row | Structure (SMILES) | IC50 [2] [nM] | other results
1 | Brc1cccc(Nc2ncnc3cc(NCCN4CCOCC4)ncc23)c1 | 3.2 | IC50 [1]: 36 nM
2 | CN(C)CCCNc1cc2ncnc(Nc3cccc(Br)c3)c2cn1 | 8.8 | –
3 | CN(CC(=O)O)c1cc2ncnc(Nc3cccc(Br)c3)c2cn1 | 16 | –
4 | OCCN(CCO)CCNc1cc2ncnc(Nc3cccc(Br)c3)c2cn1 | 9.2 | –
5 | Brc1cccc(Nc2ncnc3cc(NCCCCN4CCOCC4)ncc23)c1 | 5.4 | –
6 | OCCN(CCO)c1cc2ncnc(Nc3cccc(Br)c3)c2cn1 | 12 | –
7 | OCC(CO)Nc1cc2ncnc(Nc3cccc(Br)c3)c2cn1 | 14 | –
8 | Cc1cccc(Nc2ncnc3cc(NCCc4c[nH]cn4)ncc23)c1 | – | IC50 [3]: 7.2 nM; solubility [4]: > 39 mM
9 | CN(C)CCN(C)c1cc2ncnc(Nc3cccc(Br)c3)c2cn1 | 40 | –
10 | Brc1cccc(Nc2ncnc3cc(NCCCn4ccnc4)ncc23)c1 | – | IC50 [3]: 0.51 nM; solubility [4]: > 40 mM
11 | Cc1cccc(Nc2ncnc3cc(NCCCn4ccnc4)ncc23)c1 | – | IC50 [3]: 3.5 nM; solubility [4]: > 34 mM
12 | Brc1cccc(Nc2ncnc3cc(NCCc4c[nH]cn4)ncc23)c1 | – | IC50 [3]: 0.91 nM; solubility [4]: 35 mM (≈ 14.4 mg/mL)
13 | CN(C)CCNc1cc2ncnc(Nc3cccc(Br)c3)c2cn1 | 45 | –
14 | Brc1cccc(Nc2ncnc3cc(NCCCN4CCOCC4)ncc23)c1 | 1.9 | Weight loss (Mus musculus [5]): 1.7 g and 0.9 g; T/C (Mus musculus [6]): 34%; IC50 [1]: 8.1 nM

Further compounds by falling IC50 [2], results first:

Row | IC50 [2] [nM] | Structure (SMILES) | other results
15 | 8.4 | CN(C)CCCCCNc1cc2ncnc(Nc3cccc(Br)c3)c2cn1 | –
16 | 7.4 | CN(C)CCCCNc1cc2ncnc(Nc3cccc(Br)c3)c2cn1 | Weight loss (Mus musculus [5]): 1 g
17 | 7.1 | NNc1cc2ncnc(Nc3cccc(Br)c3)c2cn1 | –
18 | 5.6 | Cc1cccc(Nc2ncnc3cc(NCCCN4CCN(C)CC4)ncc23)c1 | –
19 | 5.4 | Cc1cccc(Nc2ncnc3cc(NCCCCN(C)C)ncc23)c1 | –
20 | 4.9 | CN1CCN(CCCNc2cc3ncnc(Nc4cccc(Br)c4)c3cn2)CC1 | –
21 | 4.8 | OCC(O)C(O)C(O)C(O)CNc1cc2ncnc(Nc3cccc(Br)c3)c2cn1 (stereo unspecified) | –
22 | 3.2 | CN(CC(O)CO)c1cc2ncnc(Nc3cccc(Br)c3)c2cn1 (stereo unspecified) | –
23 | 3.2 | CN(CC(O)C(O)C(O)C(O)CO)c1cc2ncnc(Nc3cccc(Br)c3)c2cn1 (stereo unspecified) | –
24 | 2.6 | CN(CCO)c1cc2ncnc(Nc3cccc(Br)c3)c2cn1 | –
25 | 1.5 | O=C(O)CNc1cc2ncnc(Nc3cccc(Br)c3)c2cn1 | –
26 | 1.4 | O=S(=O)(O)CCNc1cc2ncnc(Nc3cccc(Br)c3)c2cn1 | IC50 [1]: > 1000 nM
27 | 1.4 | CNc1cc2ncnc(Nc3cccc(C)c3)c2cn1 | –
28 | 1.2 | OCCN(CCO)CCCNc1cc2ncnc(Nc3cccc(Br)c3)c2cn1 | –
29 | 0.92 | OCC(O)CNc1cc2ncnc(Nc3cccc(Br)c3)c2cn1 (stereo unspecified) | IC50 [1]: 227 nM
30 | 0.74 | [O-][N+]1(CCCNc2cc3ncnc(Nc4cccc(Br)c4)c3cn2)CCOCC1 | IC50 [1]: > 1000 nM
31 | 0.61 | O=C(O)CCNc1cc2ncnc(Nc3cccc(Br)c3)c2cn1 | IC50 [1]: 11400 nM
32 | 0.28 | O=C(O)CCCNc1cc2ncnc(Nc3cccc(Br)c3)c2cn1 | –
33 | 0.24 | OCCNc1cc2ncnc(Nc3cccc(Br)c3)c2cn1 | –
